Measurements as given in ChEMBL document CHEMBL4627400, “Discovery of Dihydropyrrolo[1,2-a]pyrazin-3(4H)-one-Based Second-Generation GluN2C- and GluN2D-Selective Positive Allosteric Modulators (PAMs) of the N-Methyl-d-Aspartate (NMDA) Receptor” (J Med Chem, 2020).
Values after ≈ are worked out from the molar mass of the structure shown.

System: not listed separately
Assay: Aqueous solubility of the compound at pH 7.4 after 30 mins by nephelometric analysis
Type: physicochemical
Settings: buffer; call rule not given here

Structure (SMILES) | solubility kinetic at 0.5 h
COc1ccc(OC[C@H]2c3cccn3CC(=O)N2Cc2cccc(C(F)(F)F)c2)cc1 | 57 µM (≈ 24.5 µg/mL)
COc1ccc(OCC2c3cccn3CC(=O)N2Cc2cccc(C(F)(F)F)c2)cc1 (configuration not stated) | 57 µM (≈ 24.5 µg/mL)
COc1ccc(OC[C@@H]2c3cccn3CCN2C(=O)c2cccc(C(F)(F)F)c2)cc1 | 58 µM (≈ 25 µg/mL)
COc1ccc(OC[C@H]2c3cccn3CCN2C(=O)c2cccc(Cl)c2)cc1 | 36 µM (≈ 14.3 µg/mL)
COc1ccc(OCC2c3sccc3CCN2C(=O)c2cccc(Cl)c2)cc1 (configuration not stated) | 46 µM (≈ 19 µg/mL)
COc1ccc(OC[C@@H]2c3cccn3CC(=O)N2Cc2cccc(C(F)(F)F)c2)cc1 | 57 µM (≈ 24.5 µg/mL)
COc1ccc(OC[C@@H]2c3cccn3CCN2C(=O)c2cccc(Cl)c2)cc1 | 36 µM (≈ 14.3 µg/mL)

Target: Ionotropic glutamate receptor NMDA 1/2D (Rattus norvegicus) (UniProt P35439+Q62645)
Assay: Positive allosteric modulation of recombinant rat GluN1a/GluN2D receptor expressed in Xenopus laevis oocytes assessed as increase in glycine/L-glutamate-induced channel current at 30 uM by two-electrode voltage clamp method relative to control
Type: cell-based
Settings: not given
Method in brief: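 Oocytes expressing rat GluN1/GluN2C or GluN2D, held at −40 mV in HEPES-buffered Ba2+ solution, pH 7.4, 23 °C. […] Current given as percent of agonist-alone response. […] Doubling concentration is the concentration giving 2-fold response; reported as […] log. 6–19 oocytes from 2–3 frogs.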

Structure (SMILES) | %max
COc1ccc(OCC2c3ccc(OC(C)C)cc3CCN2C(=O)c2cccc(Cl)c2)cc1 (configuration not stated) | 250%
COc1ccc(OCC2c3cccn3CC(=S)N2Cc2cccc(C(F)(F)F)c2)cc1 (configuration not stated) | 110%
COc1ccc(OC[C@H]2c3cccn3CC(=O)N2Cc2cccc(C(F)(F)F)c2)cc1 | 330%
COc1ccc(OCC2c3cccn3CC(=O)N2Cc2cccc(C(F)(F)F)c2)cc1 (configuration not stated) | 400%
COc1ccc(OC[C@@H]2c3cccn3CCN2C(=O)c2cccc(C(F)(F)F)c2)cc1 | 98%
COc1ccc(OC[C@H]2c3cccn3CCN2C(=O)c2cccc(Cl)c2)cc1 | 450%
COc1ccc(OCC2c3sccc3CCN2C(=O)c2cccc(Cl)c2)cc1 (configuration not stated) | 350%
COc1ccc(OC[C@@H]2c3cccn3CC(=O)N2Cc2cccc(C(F)(F)F)c2)cc1 | 88%
COc1ccc(OC[C@@H]2c3cccn3CCN2C(=O)c2cccc(Cl)c2)cc1 | 99%

Target: Glutamate NMDA receptor; Grin1/Grin2a (Rattus norvegicus, UniProt P35439+Q00959)
Sequence (Q00959 whole entry, other chains not shown): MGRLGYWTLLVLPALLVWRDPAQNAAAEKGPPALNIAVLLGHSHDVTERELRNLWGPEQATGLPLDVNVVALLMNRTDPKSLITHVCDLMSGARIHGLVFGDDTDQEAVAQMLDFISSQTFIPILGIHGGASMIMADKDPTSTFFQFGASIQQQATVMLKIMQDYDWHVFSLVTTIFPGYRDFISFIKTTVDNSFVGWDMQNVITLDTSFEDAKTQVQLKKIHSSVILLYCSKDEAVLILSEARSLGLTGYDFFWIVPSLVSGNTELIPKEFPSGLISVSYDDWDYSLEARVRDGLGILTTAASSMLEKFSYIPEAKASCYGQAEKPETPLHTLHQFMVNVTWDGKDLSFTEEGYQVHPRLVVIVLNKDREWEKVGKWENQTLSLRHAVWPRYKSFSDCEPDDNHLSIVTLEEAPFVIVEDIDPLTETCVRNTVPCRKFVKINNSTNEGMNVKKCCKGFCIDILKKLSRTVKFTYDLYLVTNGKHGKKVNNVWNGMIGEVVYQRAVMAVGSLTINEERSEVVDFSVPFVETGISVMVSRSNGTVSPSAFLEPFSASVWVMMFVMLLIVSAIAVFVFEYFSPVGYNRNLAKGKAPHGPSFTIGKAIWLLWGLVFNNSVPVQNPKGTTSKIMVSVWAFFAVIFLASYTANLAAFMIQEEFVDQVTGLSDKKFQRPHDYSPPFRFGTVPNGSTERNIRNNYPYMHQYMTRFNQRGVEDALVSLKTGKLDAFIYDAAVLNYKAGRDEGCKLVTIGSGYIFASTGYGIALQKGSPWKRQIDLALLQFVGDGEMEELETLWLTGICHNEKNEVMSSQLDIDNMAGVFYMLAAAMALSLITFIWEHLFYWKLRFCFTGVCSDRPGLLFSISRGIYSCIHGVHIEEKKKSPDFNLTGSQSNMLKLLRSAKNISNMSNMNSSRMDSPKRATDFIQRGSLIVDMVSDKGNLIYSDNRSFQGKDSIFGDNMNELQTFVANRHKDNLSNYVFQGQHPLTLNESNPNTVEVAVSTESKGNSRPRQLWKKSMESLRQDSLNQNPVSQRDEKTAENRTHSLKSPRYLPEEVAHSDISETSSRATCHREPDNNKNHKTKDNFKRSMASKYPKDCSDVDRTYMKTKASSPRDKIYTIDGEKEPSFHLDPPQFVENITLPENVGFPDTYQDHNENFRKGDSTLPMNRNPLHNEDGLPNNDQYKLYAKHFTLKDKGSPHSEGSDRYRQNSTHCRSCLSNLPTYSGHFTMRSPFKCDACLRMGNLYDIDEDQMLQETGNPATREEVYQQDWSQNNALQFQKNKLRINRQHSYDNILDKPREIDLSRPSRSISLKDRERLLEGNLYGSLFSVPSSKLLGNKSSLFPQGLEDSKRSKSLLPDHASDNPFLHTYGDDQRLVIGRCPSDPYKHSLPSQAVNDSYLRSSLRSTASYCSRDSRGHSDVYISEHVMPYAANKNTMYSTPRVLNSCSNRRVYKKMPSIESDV
Assay: Positive allosteric modulation of recombinant rat GluN1a/GluN2A receptor expressed in Xenopus laevis oocytes assessed as increase in glycine/L-glutamate-induced channel current at 10 to 30 uM by two-electrode voltage clamp method relative to control
Type: cell-based
Settings: not given
Method in brief: (§1)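 TEVC at −40 mV, 23 °C, in 90 NaCl/1 KCl/0.5 BaCl/0.005 EDTA/10 HEPES (mM), pH 7.4. Oocytes expressed rat GluN1/GluN2A or GluN1/GluN2B. […] Some GluN2A oocytes were BAPTA-loaded. 4–17 oocytes from 1–3 frogs.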

Structure (SMILES) | Activity
COc1ccc(OCC2c3ccc(OC(C)C)cc3CCN2C(=O)c2cccc(Cl)c2)cc1 (configuration not stated) | Not Active
COc1ccc(OCC2c3cccn3CC(=S)N2Cc2cccc(C(F)(F)F)c2)cc1 (configuration not stated) | Not Active
COc1ccc(OC[C@H]2c3cccn3CC(=O)N2Cc2cccc(C(F)(F)F)c2)cc1 | Not Active
COc1ccc(OCC2c3cccn3CC(=O)N2Cc2cccc(C(F)(F)F)c2)cc1 (configuration not stated) | Not Active
COc1ccc(OC[C@@H]2c3cccn3CCN2C(=O)c2cccc(C(F)(F)F)c2)cc1 | Not Active
COc1ccc(OC[C@H]2c3cccn3CCN2C(=O)c2cccc(Cl)c2)cc1 | Not Active
COc1ccc(OCC2c3sccc3CCN2C(=O)c2cccc(Cl)c2)cc1 (configuration not stated) | Not Active
COc1ccc(OC[C@@H]2c3cccn3CC(=O)N2Cc2cccc(C(F)(F)F)c2)cc1 | Not Active
COc1ccc(OC[C@@H]2c3cccn3CCN2C(=O)c2cccc(Cl)c2)cc1 | Not Active

Target: Glutamate NMDA receptor; Grin1/Grin2c (Rattus norvegicus) (UniProt P35439+Q00961)
Assay: Positive allosteric modulation of recombinant rat GluN1a/GluN2C receptor expressed in Xenopus laevis oocytes assessed as increase in glycine/L-glutamate-induced channel current at 30 uM by two-electrode voltage clamp method relative to control
Type: cell-based
Settings: not given
Method in brief: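 Oocytes expressing rat GluN1/GluN2C or GluN2D, held at −40 mV in HEPES-buffered Ba2+ solution, pH 7.4, 23 °C. Current given as percent of agonist-alone response. Doubling concentration is the concentration giving 2-fold response; reported as […] log. 6–19 oocytes from 2–3 frogs.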

Structure (SMILES) | %max
COc1ccc(OCC2c3ccc(OC(C)C)cc3CCN2C(=O)c2cccc(Cl)c2)cc1 (configuration not stated) | 240%
COc1ccc(OCC2c3cccn3CC(=S)N2Cc2cccc(C(F)(F)F)c2)cc1 (configuration not stated) | 120%
COc1ccc(OC[C@H]2c3cccn3CC(=O)N2Cc2cccc(C(F)(F)F)c2)cc1 | 280%
COc1ccc(OCC2c3cccn3CC(=O)N2Cc2cccc(C(F)(F)F)c2)cc1 (configuration not stated) | 300%
COc1ccc(OC[C@@H]2c3cccn3CCN2C(=O)c2cccc(C(F)(F)F)c2)cc1 | 99%
COc1ccc(OC[C@H]2c3cccn3CCN2C(=O)c2cccc(Cl)c2)cc1 | 410%
COc1ccc(OCC2c3sccc3CCN2C(=O)c2cccc(Cl)c2)cc1 (configuration not stated) | 280%
COc1ccc(OC[C@@H]2c3cccn3CC(=O)N2Cc2cccc(C(F)(F)F)c2)cc1 | 84%
COc1ccc(OC[C@@H]2c3cccn3CCN2C(=O)c2cccc(Cl)c2)cc1 | 98%

Target: Ionotropic glutamate receptor NMDA 1/2D (Rattus norvegicus, UniProt P35439+Q62645)
Settings: not given

Structure (SMILES) | EC50
COc1ccc(OCC2c3ccc(OC(C)C)cc3CCN2C(=O)c2cccc(Cl)c2)cc1 (configuration not stated) | 3160 nM
COc1ccc(OC[C@H]2c3cccn3CC(=O)N2Cc2cccc(C(F)(F)F)c2)cc1 | 794 nM
COc1ccc(OCC2c3cccn3CC(=O)N2Cc2cccc(C(F)(F)F)c2)cc1 (configuration not stated) | 1580 nM
COc1ccc(OC[C@H]2c3cccn3CCN2C(=O)c2cccc(Cl)c2)cc1 | 2000 nM
COc1ccc(OCC2c3sccc3CCN2C(=O)c2cccc(Cl)c2)cc1 (configuration not stated) | 3980 nM

Target: Glutamate NMDA receptor; Grin1/Grin2b (Rattus norvegicus, UniProt P35439+Q00960)
Sequence (Q00960 whole entry, other chains not shown): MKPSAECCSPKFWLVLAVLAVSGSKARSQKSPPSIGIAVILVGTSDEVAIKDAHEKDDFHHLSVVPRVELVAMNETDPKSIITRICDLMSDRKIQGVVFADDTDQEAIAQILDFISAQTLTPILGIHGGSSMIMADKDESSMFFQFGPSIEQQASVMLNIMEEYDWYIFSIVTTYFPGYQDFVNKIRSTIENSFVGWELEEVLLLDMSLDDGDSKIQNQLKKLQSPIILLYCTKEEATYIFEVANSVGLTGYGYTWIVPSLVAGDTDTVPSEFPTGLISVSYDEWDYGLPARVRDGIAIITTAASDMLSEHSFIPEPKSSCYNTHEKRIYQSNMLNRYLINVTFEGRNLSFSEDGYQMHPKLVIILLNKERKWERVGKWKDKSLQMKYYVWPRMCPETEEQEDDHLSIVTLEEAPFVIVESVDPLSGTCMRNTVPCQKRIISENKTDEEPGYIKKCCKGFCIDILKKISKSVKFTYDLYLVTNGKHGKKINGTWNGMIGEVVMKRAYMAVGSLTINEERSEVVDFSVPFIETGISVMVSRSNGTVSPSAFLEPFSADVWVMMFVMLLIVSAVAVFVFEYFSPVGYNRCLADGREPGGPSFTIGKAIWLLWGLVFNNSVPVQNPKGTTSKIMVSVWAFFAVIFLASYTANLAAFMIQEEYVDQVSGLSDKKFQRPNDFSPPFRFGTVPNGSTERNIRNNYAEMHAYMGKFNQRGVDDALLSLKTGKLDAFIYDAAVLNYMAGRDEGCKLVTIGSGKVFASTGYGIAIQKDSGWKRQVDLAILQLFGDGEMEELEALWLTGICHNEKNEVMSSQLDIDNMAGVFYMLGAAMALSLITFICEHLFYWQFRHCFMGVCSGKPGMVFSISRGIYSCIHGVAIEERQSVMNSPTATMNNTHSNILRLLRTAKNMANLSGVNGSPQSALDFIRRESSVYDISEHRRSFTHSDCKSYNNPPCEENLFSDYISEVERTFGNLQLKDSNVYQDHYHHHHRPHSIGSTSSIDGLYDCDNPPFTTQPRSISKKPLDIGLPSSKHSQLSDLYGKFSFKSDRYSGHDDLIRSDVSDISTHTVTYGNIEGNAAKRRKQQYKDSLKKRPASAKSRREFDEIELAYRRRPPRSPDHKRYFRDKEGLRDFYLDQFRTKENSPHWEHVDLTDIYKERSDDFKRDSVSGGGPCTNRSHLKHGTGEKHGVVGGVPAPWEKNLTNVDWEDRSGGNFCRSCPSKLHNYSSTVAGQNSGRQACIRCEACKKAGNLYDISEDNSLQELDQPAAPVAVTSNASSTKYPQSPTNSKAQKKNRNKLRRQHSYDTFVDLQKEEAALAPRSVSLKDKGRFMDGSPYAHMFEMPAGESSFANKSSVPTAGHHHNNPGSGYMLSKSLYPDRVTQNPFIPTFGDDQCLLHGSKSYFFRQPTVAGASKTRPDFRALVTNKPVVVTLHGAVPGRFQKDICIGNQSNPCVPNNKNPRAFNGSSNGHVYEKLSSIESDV
Assay: Positive allosteric modulation of recombinant rat GluN1a/GluN2B receptor expressed in Xenopus laevis oocytes assessed as increase in glycine/L-glutamate-induced channel current at 10 to 30 uM by two-electrode voltage clamp method relative to control
Type: cell-based
Settings: not given
Method in brief: as §1

Structure (SMILES) | Activity
COc1ccc(OCC2c3ccc(OC(C)C)cc3CCN2C(=O)c2cccc(Cl)c2)cc1 (configuration not stated) | Not Active
COc1ccc(OCC2c3cccn3CC(=S)N2Cc2cccc(C(F)(F)F)c2)cc1 (configuration not stated) | Not Active
COc1ccc(OC[C@H]2c3cccn3CC(=O)N2Cc2cccc(C(F)(F)F)c2)cc1 | Not Active
COc1ccc(OCC2c3cccn3CC(=O)N2Cc2cccc(C(F)(F)F)c2)cc1 (configuration not stated) | Not Active
COc1ccc(OC[C@@H]2c3cccn3CCN2C(=O)c2cccc(C(F)(F)F)c2)cc1 | Not Active
COc1ccc(OC[C@H]2c3cccn3CCN2C(=O)c2cccc(Cl)c2)cc1 | Not Active
COc1ccc(OCC2c3sccc3CCN2C(=O)c2cccc(Cl)c2)cc1 (configuration not stated) | Not Active
COc1ccc(OC[C@@H]2c3cccn3CC(=O)N2Cc2cccc(C(F)(F)F)c2)cc1 | Not Active
COc1ccc(OC[C@@H]2c3cccn3CCN2C(=O)c2cccc(Cl)c2)cc1 | Not Active

Target: Glutamate NMDA receptor; Grin1/Grin2c (Rattus norvegicus, UniProt P35439+Q00961)
Settings: not given

Structure (SMILES) | EC50
COc1ccc(OC[C@H]2c3cccn3CC(=O)N2Cc2cccc(C(F)(F)F)c2)cc1 | 794 nM
COc1ccc(OCC2c3cccn3CC(=O)N2Cc2cccc(C(F)(F)F)c2)cc1 (configuration not stated) | 1260 nM
COc1ccc(OC[C@H]2c3cccn3CCN2C(=O)c2cccc(Cl)c2)cc1 | 2000 nM
COc1ccc(OCC2c3sccc3CCN2C(=O)c2cccc(Cl)c2)cc1 (configuration not stated) | 3980 nM
